Ecoli rRNA inh: inhibitors of bacterial rRNA selective over humanized ribosomes | E. coli WT GFP vs humanized-ribosome RFP mutants, fluorescence, 24 h; hits give low values; DMSO median 0, no signal -100 | GFP signal change (wild-type ribosome), % (no concentration beside the values) | 350,000 compounds, 1.6% hits | AID 720706;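 active = significant combined selectivity score with lowered wild-type GFP, culture density cut under 30%, mutant RFP and density less affected; inactive = any of these conditions unmet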
Cneo AK release: Cryptococcus neoformans lysis via adenylate kinase release. lysis activity, % at 15 µM. C. neoformans lysis, adenylate kinase release luminescence, 4 h; normalised: neutral wells 0, clomiphene wells 100. 360,000 compounds, 0.2% hits;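 active = mean lysis activity across replicates of at least 80%, whatever share of replicates individually reach that level; inactive = mean lysis activity below 80%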
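Assay system: log-phase C. neoformans yeast / Quantity: yeast cell density of 5 × 10^6 cells/mL / Medium: fresh YPD growth medium / Compound: single dose / Timing: static 4 h at 37 °C with compound, 1 h detection / Measured by: adenylate kinase release luminescence / Read-out: lysis from increased AK signal / Benchmarks: Clomiphene as positive lysis control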
PglD DTNB: PglD (C. jejuni) enzyme inhibition | purified PglD enzyme, DTNB colorimetric CoA detection | inhibition, % at 12.5 µM | 360,000 compounds, 0.098% hits; in the data active = inhibition above about 16%, passing the limit was not always enough
RAD52 inh: blocks human RAD52 DNA annealing; P43351; recombinant RAD52 DNA annealing, FRET fluorescence; inhibition, % at 18.7 µM; 360,000 compounds, 0.46% hits;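 active = every replicate showing at least 50% inhibition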
RAD54 branch: RAD54 (human) branch migration inhibition. Q92698. RAD54 Holliday junction branch migration, FAM/BHQ fluorescence. inhibition, % at 10.4 µM. 360,000 compounds, 0.14% hits;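 active = mean normalized replicate activity at least 40 and at least half of replicates scoring 40 or more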;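 also: 0% = median of neutral control wells and 100% = median of positive control wells; inhibitors cause a drop in the FAM fluorescence signal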
Target sequence (Q92698 whole entry, looked up): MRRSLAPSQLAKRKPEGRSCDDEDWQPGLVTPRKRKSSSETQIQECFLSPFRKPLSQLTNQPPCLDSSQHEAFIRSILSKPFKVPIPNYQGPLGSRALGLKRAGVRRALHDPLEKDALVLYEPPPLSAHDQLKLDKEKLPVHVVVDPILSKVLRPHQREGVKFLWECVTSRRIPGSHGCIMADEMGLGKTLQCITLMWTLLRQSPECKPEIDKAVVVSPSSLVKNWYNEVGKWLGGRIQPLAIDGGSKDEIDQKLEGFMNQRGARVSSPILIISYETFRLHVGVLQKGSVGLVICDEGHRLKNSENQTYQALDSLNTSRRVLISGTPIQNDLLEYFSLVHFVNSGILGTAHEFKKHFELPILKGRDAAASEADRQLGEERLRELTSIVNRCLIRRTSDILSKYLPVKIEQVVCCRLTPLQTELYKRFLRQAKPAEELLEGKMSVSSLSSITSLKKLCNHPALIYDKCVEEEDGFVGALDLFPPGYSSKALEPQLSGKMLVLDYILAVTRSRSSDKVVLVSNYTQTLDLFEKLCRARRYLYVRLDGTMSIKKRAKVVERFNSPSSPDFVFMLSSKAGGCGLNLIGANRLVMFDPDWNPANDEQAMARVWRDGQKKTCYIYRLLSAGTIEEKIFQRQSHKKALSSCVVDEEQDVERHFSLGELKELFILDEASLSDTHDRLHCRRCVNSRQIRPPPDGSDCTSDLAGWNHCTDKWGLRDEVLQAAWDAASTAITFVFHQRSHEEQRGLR
PglD inh SP: PglD (C. jejuni) inhibition confirmation | shares compounds with PglD DTNB | Purified C. jejuni PglD, DTNB absorbance 412 nm | inhibition, % at 20 µM | 320 tested, under 10 active | AID 743156;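 active = mean inhibition across replicates of at least 20% with every single replicate also at 20% or more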;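 also: initial rate of CoA release by acetyl transfer from AcCoA to the UDP-4-amino sugar; 0% = median of neutral control wells and 100% = median of positive control wells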
An asterisk follows results filed as active; . = no result shown. Rows were chosen to be rich in hits. Some 1.9% of all compounds tested hit in one or more screens of this group.

SMILES	Ecoli rRNA inh	Cneo AK release	PglD DTNB	RAD52 inh	RAD54 branch	PglD inh SP
CSCC[C@H](NC(=O)COc1cc2c(c3oc(=O)c(C)c(C)c13)CCC(C)(C)O2)C(=O)O	-6	4	27*	4	-4	-1
O=C(CN1CCCCC1)Nc1ccc(NC(=O)c2ccccc2Cl)cc1Cl	-32	-1	20*	-1	2	-2
COc1ccc(/C(O)=C2/C(=O)C(=O)N(CCCN3CCOCC3)C2c2ccc(Cl)cc2)cc1 (stereo not given)	1	-1	24*	-47	-4	-1
CN(Cc1nc2ccccc2[nH]1)Cc1nc(CC2CC2)no1	9	.	.	-12	.	.
S=C(NCc1ccncc1)NC1CCCCC1	14	2	27*	-24	6	1
CCOC(=O)c1ccc(NC(=S)N2CCC(O)CC2)cc1	-2	3	24*	5	-5	6
Cc1nnsc1-c1onc(C)c1C(=O)Nc1cc(Cl)cc(Cl)c1	-33	.	.	-4	.	.
COc1cc(C(O)c2nc(-c3ccc(C)c(C)c3)cs2)ccc1F (stereo not given)	-46	0	25*	-50	4	8
COc1ccc(S(=O)(=O)Nc2ccc3c(c2)CC(=O)N([C@@H](C)CO)C[C@H](C)[C@@H](CN(C)Cc2ccc(Cl)c(Cl)c2)O3)cc1	2	0	4	-15	0	.
C[C@H]1CN([C@@H](C)CO)C(=O)c2ccccc2-c2ccccc2CO[C@@H]1CN(C)S(=O)(=O)c1ccccc1	8	.	.	.	.	.
CCc1ccccc1NC(=O)C1CCN(C(=O)c2ccc([N+](=O)[O-])cc2)CC1	13	-1	46*	-7	1	2
Cc1noc(C)c1S(=O)(=O)Nc1cccc2c1O[C@H](CN(C)CC1CCCCC1)[C@H](C)CN([C@H](C)CO)C2=O	2	3	3	-9	-1	.
CCN(Cc1ccccc1)C(=S)NC(=O)c1ccccc1Br	-43	1	2	-9	-2	.
C[C@H](CO)N1C[C@H](C)[C@@H](CN(C)Cc2ccc(C(=O)Nc3ccccc3N)cc2)OCCCC[C@H](C)Oc2ccc(N(C)C)cc2C1=O	3	.	.	.	.	.
O=C(Nc1ccc2nc3ccccc3nc2c1)c1ccc(Br)cc1	.	-1	-2	.	-4	.
COc1ccc(-c2cc(NC(C)=O)c3ncc(-c4ccc(OC)c(OC)c4)n3c2)c(OC)c1	2	-1	32*	10	-7	1
CCOC(=O)c1c2n(c3ccc(O)cc13)CCCCC2	.	-1	25*	.	-19	4
C[C@@H]1CCCCO[C@@H](CN(C)CC2CC2)[C@H](C)CN([C@@H](C)CO)C(=O)c2cc(NC(=O)c3ccccc3)ccc2O1	3	.	.	.	.	.
CC1=C(C(=O)OCc2ccccc2)C(/C=C/c2ccccc2)NC(=S)N1 (stereo not given)	.	3	21*	.	1	-1
C[C@@H]1CCCCO[C@H](CN(C)Cc2ccncc2)[C@@H](C)CN([C@H](C)CO)C(=O)c2cc(NC(=O)Nc3ccc(C(F)(F)F)cc3)ccc2O1	0	0	-2	28	3	.
Cc1ccc(O)c(NC(=O)CN(C)S(=O)(=O)c2ccc(Cl)cc2)c1	0	-2	30*	-24	-4	5
CN(C)CCCNC(=O)[C@@H]1[C@@H](CO)[C@@H]2Cn3c(ccc(-c4cccc(C(=O)N(C)C)c4)c3=O)[C@H]1N2	0	41	1	9	19	.
CC(C)NC(=O)N[C@@H]1CC[C@@H](CCNS(=O)(=O)c2ccc(F)cc2)O[C@H]1CO	2	-4	2	-11	4	.
CC(C)NC(=O)N(C)C[C@H]1OCCCC[C@@H](C)Oc2ccc(N(C)C)cc2C(=O)N([C@@H](C)CO)C[C@@H]1C	-2	1	0	-57	4	.
O=C(COC(=O)c1cccc(F)c1)Nc1cccc(S(=O)(=O)N2CCCCC2)c1	-9	0	22*	6	-6	-2
CC1Cc2ccccc2N1C(=O)c1ccc(N2CCCC2)c([N+](=O)[O-])c1 (stereo not given)	-33	2	22*	1	-1	7
COc1ccc(OC)c(C(=O)CN2CCN(S(=O)(=O)c3ccc(Br)cc3)CC2)c1	.	8	21*	.	6	3
CCCNC(=O)N1CC2(C1)CN(C(=O)COC)[C@H](CO)c1c2c2ccc(OC)cc2n1C	-1	.	.	.	.	.
Cn1c2ccccc2c2nnc(SCC(N)=O)nc21	8	0	47*	-16	9	1
COc1ccc(C(C(=O)NCC2CCCO2)N(C(=O)CNC(=O)c2ccco2)c2ccc(C)c(C)c2)cc1OC (stereo not given)	11	-1	22*	-4	6	-4

Screens: PubChem, Broad Institute
